Calls of active or inactive are those of the source. The rule behind the calls is not given here.
Target: Protein cereblon/Cyclin-dependent kinase 9 (Homo sapiens, UniProt P50750+Q96SW2)
Assay: Protac activity at CDK9/CRBN in human HEK293 cells assessed as degradation of CDK9 at 0.01 to 10 uM incubated for 24 hrs by Western blot analysis
Assay type: cell-based
Settings: dose 0.01-10 µM
Summary of the method: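 HEK293 cells were treated with increasing concentrations (0.01–10 μM) for 24 hr. Lysates were analysed by western blot for CDK9 degradation.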

Sequence of Protein cereblon/Cyclin-dependent kinase 9 (P50750 whole entry, looked up): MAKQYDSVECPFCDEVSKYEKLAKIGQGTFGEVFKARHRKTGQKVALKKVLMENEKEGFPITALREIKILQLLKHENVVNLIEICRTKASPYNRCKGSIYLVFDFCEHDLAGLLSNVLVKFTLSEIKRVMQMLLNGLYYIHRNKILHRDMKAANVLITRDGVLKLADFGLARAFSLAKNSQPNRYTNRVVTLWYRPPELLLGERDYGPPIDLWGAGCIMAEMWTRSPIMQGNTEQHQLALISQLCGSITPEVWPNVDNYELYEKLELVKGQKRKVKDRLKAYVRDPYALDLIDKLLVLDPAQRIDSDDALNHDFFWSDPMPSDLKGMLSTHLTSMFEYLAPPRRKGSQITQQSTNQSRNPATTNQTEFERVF
Sequence of Protein cereblon/Cyclin-dependent kinase 9 (Q96SW2 whole entry, looked up): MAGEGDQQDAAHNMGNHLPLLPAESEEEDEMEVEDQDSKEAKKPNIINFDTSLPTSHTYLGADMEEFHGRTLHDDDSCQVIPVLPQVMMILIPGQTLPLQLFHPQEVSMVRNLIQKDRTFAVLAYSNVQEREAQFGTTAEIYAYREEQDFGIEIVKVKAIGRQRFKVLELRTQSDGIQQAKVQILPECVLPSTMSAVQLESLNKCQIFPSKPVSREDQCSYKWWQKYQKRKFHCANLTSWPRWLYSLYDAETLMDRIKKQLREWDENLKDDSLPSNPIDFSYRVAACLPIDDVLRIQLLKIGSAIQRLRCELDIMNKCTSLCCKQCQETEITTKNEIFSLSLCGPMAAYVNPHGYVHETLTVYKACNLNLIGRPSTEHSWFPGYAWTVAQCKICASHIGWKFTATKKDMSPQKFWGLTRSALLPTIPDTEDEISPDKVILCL

Activity: inactive
Compound: O=C(CCCOc1ccc(CC(=O)Nc2cc(C3CCC3)[nH]n2)cc1)NCCOCCOCCNc1cccc2c1C(=O)N(C1CCC(=O)NC1=O)C2=O (stereo unspecified)
